# Assay results: publication PMC8830364 (Bioorganic & medicinal chemistry letters, 2021)
# What was measured:
# [1] = target: T1, Human neutrophil elastase (HNE) (Homo sapiens, UniProt P08246); test: HNE inhibitory activity; type: biochemical; conditions: for HNE inhibitory activity (in words): as described
# T1 sequence (P08246 30-267): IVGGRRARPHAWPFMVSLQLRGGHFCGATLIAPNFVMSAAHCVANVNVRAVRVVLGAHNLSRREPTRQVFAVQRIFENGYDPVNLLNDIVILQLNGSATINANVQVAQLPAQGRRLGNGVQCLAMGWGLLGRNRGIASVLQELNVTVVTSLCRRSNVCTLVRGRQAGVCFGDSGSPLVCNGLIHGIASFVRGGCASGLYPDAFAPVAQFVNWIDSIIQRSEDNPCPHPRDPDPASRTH
# [2] = Stability in aqueous buffer; type: physicochemical; conditions: for half-life: Half-life (t1/2) for the spontaneous hydrolysis
# [3] = Chemical stability in human plasma; type: in vitro ADME; conditions: pooled human plasma, 37 °C; for Stability in human plasma (in words): 2.5 μM, 0, 30, 60, 120 min; for Half time in human plasma: 2.5 μM, 0-120 min
# In short: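 Test compound at 2.5 μM (below its K_M) incubated in pooled plasma from healthy volunteers at 37 °C, in triplicate, sampled at 0, 30, 60 and 120 min. Remaining analyte was quantified by LC-MS/MS in MRM mode. Degradation was treated as first-order: the slope of ln(concentration) versus time gave the rate constant k, from which t1/2 was calculated.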
Ki [1],HNE inhibitory activity (in words) [1],Structure (SMILES),further results
> 50 µM,–,Cc1cccc(C(=O)NC2CCCc3c2cnn3-c2ccccc2)c1 (stereo not drawn) [Compound 14c],–
–,–,O=C1c2cnn(C(=O)C3CC3)c2CCC1Br (stereo not drawn) [Compound 10a],Half-life (t1/2) for the spontaneous hydrolysis [2]: 38.7 ± 4.1 min; half-life [2]: 53.9 min
> 50 µM,complete inactivity,O=C1CCCc2c1cnn2-c1cccc(C(F)(F)F)c1 [Compound 7c],–
> 50 µM,complete inactivity,O=C1CCCc2nn(Cc3ccccc3)cc21 [Compound 6e],–
> 50 µM,–,O=C1CCCc2nn(CC(=O)N3CCNCC3)cc21 [Compound 6h],–
–,–,Cc1cccc(C(=O)n2ncc3c2CCCC3=O)c1 [Compound 7a],Stability in human plasma (in words) [3]: rapid degradation rate; Half time in human plasma [3]: ~6 min
> 50 µM,–,O=C(NC1CCCc2c1cnn2-c1ccccc1)C1CC1 (stereo not drawn) [Compound 14b],–
–,–,"O=C(C1CC1)n1cc2c(n1)CCC(Br)(Br)C2=O [Compound 9b, 5,5-dibromo-2-(cyclopropanecarbonyl)-2,5,6,7-tetrahydro-4H-indazol-4-one]",half-life [2]: 235 ± 18.2 min
–,–,Cc1cccc(C(=O)n2cc3c(n2)CCCC3=O)c1 [Compound 6a],Stability in human plasma (in words) [3]: rapid degradation rate; Half time in human plasma [3]: ~6 min
> 50 µM,complete inactivity,O=C1CCCc2c1cnn2Cc1cccc(C(F)(F)F)c1 [Compound 7d],Stability in human plasma (in words) [3]: maintained their spiked concentration for all of the incubation times
> 50 µM,complete inactivity,O=C1CCCc2nn(Cc3cccc(C(F)(F)F)c3)cc21 [Compound 6d],Stability in human plasma (in words) [3]: maintained their spiked concentration for all of the incubation times
> 50 µM,–,CC(C)(C)OC(=O)N1CCN(C(=O)Cn2ncc3c2CCCC3=O)CC1 [Compound 7g],–
> 50 µM,complete inactivity,O=C1CCCc2c1cnn2Cc1ccccc1 [Compound 7e],–
> 50 µM,complete inactivity,O=C1CCCc2nn(-c3cccc(C(F)(F)F)c3)cc21 [Compound 6c],–
> 50 µM,–,CC(C)(C)OC(=O)N1CCN(C(=O)Cn2cc3c(n2)CCCC3=O)CC1 [Compound 6g],–
> 50 µM,–,O=C(C1CC1)N(C(=O)C1CC1)C1CCCc2c1cnn2-c1ccccc1 (stereo not drawn) [Compound 14a],–

Structure (SMILES),Ki [1],HNE inhibitory activity (in words) [1],further results
O=C1c2cnn(CC(=O)N3CCN(c4ccccc4)CC3)c2CCC1Br (stereo not drawn) [Compound 10d],> 50 µM,low active or devoid of HNE inhibitory activity,–
CC(C)(C)OC(=O)n1cc2c(n1)CCC(Br)C2=O (stereo not drawn) [Compound 9e],> 50 µM,low active or devoid of HNE inhibitory activity,–
O=C1c2cn(CC(=O)N3CCN(c4ccccc4)CC3)nc2CCC1Br (stereo not drawn) [Compound 9f],> 50 µM,low active or devoid of HNE inhibitory activity,–
